Our source for the RBA, Ratio and Efficacy values is ChEMBL document CHEMBL1136773, “Bridged bicyclic cores containing a 1,1-diarylethylene motif are high-affinity subtype-selective ligands for the estrogen receptor” (J Med Chem, 2003).

For assay [1], the target named is T1, Estrogen receptor (Homo sapiens) (UniProt P03372).
T1 sequence (whole entry): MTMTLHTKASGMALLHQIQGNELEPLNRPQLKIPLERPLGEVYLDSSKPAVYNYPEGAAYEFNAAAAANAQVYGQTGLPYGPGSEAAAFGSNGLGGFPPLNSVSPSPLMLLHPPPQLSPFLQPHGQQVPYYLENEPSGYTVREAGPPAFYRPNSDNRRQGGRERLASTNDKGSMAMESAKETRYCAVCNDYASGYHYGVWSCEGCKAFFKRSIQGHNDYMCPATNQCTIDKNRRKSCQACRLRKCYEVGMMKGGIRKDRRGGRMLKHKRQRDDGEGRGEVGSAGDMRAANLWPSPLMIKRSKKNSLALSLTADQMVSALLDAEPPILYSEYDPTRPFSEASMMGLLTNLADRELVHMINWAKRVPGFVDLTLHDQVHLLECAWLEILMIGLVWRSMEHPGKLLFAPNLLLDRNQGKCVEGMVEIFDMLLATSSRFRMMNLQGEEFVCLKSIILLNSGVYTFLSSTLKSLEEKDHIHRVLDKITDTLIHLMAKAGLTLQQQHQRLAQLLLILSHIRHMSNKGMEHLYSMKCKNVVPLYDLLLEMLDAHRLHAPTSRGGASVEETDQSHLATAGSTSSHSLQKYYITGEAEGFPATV
As to the kind of experiment: Binding affinity for purified human Estrogen receptor alpha was determined using a competitive radiometric binding assay with [3H]estradiol.

The target of assay [2] is Estrogen receptor beta (Homo sapiens) (UniProt Q92731). As to the kind of experiment: Binding affinity for purified human Estrogen receptor beta was determined using a competitive radiometric binding assay with estradiol.
Assay [3] concerns the target Estrogen receptor (Homo sapiens) (UniProt Q92731+P03372). As to the kind of experiment: Ratio of binding affinity for purified human estrogen beta receptors to that of binding affinity for purified human estrogen alpha receptors.
In assay [4] the target is T1, Estrogen receptor (Homo sapiens). As to the kind of experiment: Transcriptional agonistic efficacy against ER alpha at 10e-6 M by cotransfection in HEC-1 cells. It counts as functional, cell-based. The procedure, abridged: (§1)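 HEC-1 cells were grown in charcoal dextran-treated calf serum medium without phenol red. They were lipofected for 5 h at 37 °C with ERα or ERβ expression vector, 2ERE-pS2-Luc reporter and pCMV β-galactosidase control. Agonist screen used 10^-8 and 10^-6 M ligand for 24 h. Read-out is luciferase corrected by β-galactosidase, expressed as % of the 10^-9 M estradiol response.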

Assay [5] concerns the target Estrogen receptor beta (Homo sapiens) (UniProt Q92731). As to the kind of experiment: Transcriptional agonistic efficacy against ER beta at 10e-6 M was determined by cotransfection in HEC-1 cells. It counts as functional, cell-based. The procedure, abridged:
as §1

Assay [6] deals with T1, Estrogen receptor (Homo sapiens). As to the kind of experiment: Transcriptional agonistic efficacy against ER alpha at 10e-8 M by cotransfection in HEC-1 cells. It counts as functional, cell-based. The procedure, abridged: as §1
The target of assay [7] is Estrogen receptor beta (Homo sapiens) (UniProt Q92731). As to the kind of experiment: Transcriptional agonistic efficacy against ER beta at 10e-8 M by cotransfection in HEC-1 cells. It counts as functional, cell-based. Put shortly:
as §1

Assay [8] deals with T1, Estrogen receptor (Homo sapiens). As to the kind of experiment: Transcriptional antagonistic efficacy agains ER alpha at 10e-6 M by cotransfection in HEC-1 cells. It counts as functional, cell-based. The procedure, abridged:
(§2)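 Cotransfection in HEC-1 cells as for agonism: ERα or ERβ vector, 2ERE-pS2-Luc reporter, β-galactosidase control, lipofectin for 5 h. Ligand at 10^-6 M was given together with 10^-9 M estradiol for 24 h. Luciferase activity was normalized to β-galactosidase and expressed relative to 10^-9 M estradiol alone, set at 100%.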

The target in assay [9] is Estrogen receptor beta (Homo sapiens) (UniProt Q92731). As to the kind of experiment: Transcriptional antagonistic efficacy against ERbeta at 10e-6 M by cotransfectio in HEC-1 cells. The assay is classed as functional, cell-based. The procedure, abridged: as §2
The target is the same in assay [10]. As to the kind of experiment: Binding affinity for purified human Estrogen receptor beta by displacement of [3H]estradiol. (Displacement assays read how much labelled ligand stays bound in the presence of the test substance.)

Sequence of Estrogen receptor beta (Homo sapiens) (Q92731 whole entry): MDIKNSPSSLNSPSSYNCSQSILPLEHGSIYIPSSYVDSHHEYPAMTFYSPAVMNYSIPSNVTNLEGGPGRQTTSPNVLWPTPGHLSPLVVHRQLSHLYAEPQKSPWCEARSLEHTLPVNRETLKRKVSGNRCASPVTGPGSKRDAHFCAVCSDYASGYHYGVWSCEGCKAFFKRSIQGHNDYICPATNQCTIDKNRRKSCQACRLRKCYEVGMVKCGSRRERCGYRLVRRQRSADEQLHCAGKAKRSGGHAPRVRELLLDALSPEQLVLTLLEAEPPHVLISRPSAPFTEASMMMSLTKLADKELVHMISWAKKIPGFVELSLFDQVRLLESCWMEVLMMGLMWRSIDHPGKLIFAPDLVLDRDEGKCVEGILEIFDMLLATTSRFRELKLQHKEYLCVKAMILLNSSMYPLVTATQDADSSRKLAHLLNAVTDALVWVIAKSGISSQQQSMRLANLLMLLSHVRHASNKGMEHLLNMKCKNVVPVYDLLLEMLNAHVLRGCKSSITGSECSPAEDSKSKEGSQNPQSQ

In the case of `Oc1ccc(C(c2ccc(O)cc2)C2CCCCC2)cc1`, the RBA was found to be 3.2% in [1] and 9% in assay [2]. Also, the Ratio in assay [3] was 2.8.

On to `Oc1ccc(C(=C2CC3CC2C2CCCC32)c2ccc(O)cc2)cc1` (stereo not drawn), for which the figures for the RBA in assay [1] and in [2] were 97% and 125%, respectively. Also, the Efficacy in assay [4] is 26%; in assay [5], 2%; in assay [6], 27%; in [7], 2%; in assay [8], 35%; in assay [9], 2%. In addition, the Ratio in assay [3] worked out at 1.3.

`Oc1ccc(C(=C2C3CCCC2CCC3)c2ccc(O)c(O)c2)cc1`: the RBA was 108% in assay [1] and 187% in assay [2]. Besides, the Efficacy in assay [4] was determined as 20%; in assay [5] it was 2%; in assay [6], 15%; in assay [7] it was 2%; in [8], 38%; in assay [9] it was 2%. Moreover, the Ratio in [3] was 1.7.

Regarding `Oc1ccc(C(=C2C3CCCC2CCC3)c2ccc(F)cc2)cc1`, the RBA was 40% in assay [1] and 52% in [10]. For the same molecule, the Efficacy in assay [4] came to 63%; in assay [5] it was 10%; in [6] it was 58%; in assay [7], 7%; in assay [8], 65%; in [9], 16%. Further, the Ratio in [3] was determined as 1.3.

Take `Oc1ccc(C2(c3ccc(O)cc3)C3CCCC2CCC3)cc1`: the RBA in assay [1] was 0.31%; in assay [2] it was 0.25%. Besides, the Efficacy in assay [4] worked out at 6%; in assay [5], 4%; in [6], 1%; in assay [7] it was 2%; in assay [8], 43%; in assay [9], 78%. The Ratio in assay [3] was 0.81.

With `Oc1ccc(C(=C2CCCCC2)c2ccc(O)cc2)cc1`, the RBA was 68% in assay [1] and 334% in assay [2]. For the same molecule, the Efficacy in [4] is 12%; in assay [5], 3%; in [6] it was 9%; in assay [7], 2%; in assay [8] it was 22%; in assay [9], 4%. Further, the Ratio in assay [3] was determined as 4.9.

Turning to `Oc1ccc(C(=C2C3CC4CC(C3)CC2C4)c2ccc(O)cc2)cc1`, the RBA in assay [1] was found to be 243%; in assay [2] it was 317%. Besides, the Efficacy came to 20% in [4]; 2% in assay [5]; 20% in assay [6]; 2% in [7]; 19% in [8]; 2% in [9]. For the same molecule, in [3], the Ratio amounted to 1.3.

For `CC1(C)CC(=C(c2ccc(O)cc2)c2ccc(O)cc2)C[C@]2(C)C(C)(C)[C@H]3CC[C@@]12C3`, the RBA was found to be 9% in assay [1] and 13% in assay [2]. Further, the Efficacy in [4] came out at 4%; in assay [5], 1%; in assay [6], 1%; in assay [7] it was 1%; in [8] it was 30%; in [9], 15%. For the same molecule, in assay [3], the Ratio came out at 1.4.

As for `Oc1ccc(C(=C2C3CCCC2CCC3)c2ccc(O)cc2)cc1`, the results for the RBA in assay [1] and in assay [10] were 513% and 301%, respectively. Moreover, the Efficacy in assay [4] was determined as 22%; in assay [5] it was 2%; in [6], 25%; in assay [7] it was 2%; in [8], 23%; in assay [9] it was 2%. In assay [3], the Ratio turned out to be 0.59.

For the molecule `Oc1ccc(C(=C2C3CCCC2CCC3)c2cccc(O)c2)cc1`, the RBA came out at 46% in assay [1] and 89% in [2]. Besides, the Ratio in [3] was determined as 1.9.

For the molecule `Oc1ccc(C(=C2CC3CCC2C3)c2ccc(O)cc2)cc1` (stereo not drawn), the RBA came to 47% in assay [1] and 211% in [2]. Moreover, the Efficacy in assay [4] worked out at 22%; in assay [5], 3%; in assay [6], 25%; in assay [7], 3%; in assay [8], 32%; in [9], 3%. Moreover, the Ratio in [3] turned out to be 4.5.

Turning to `Oc1ccc(C(c2ccc(O)cc2)C2C3CCCC2CCC3)cc1` (stereo not drawn), the RBA in assay [1] worked out at 15%; in assay [2] it was 13%. In addition, the Efficacy in assay [4] came out at 41%; in assay [5], 50%; in assay [6], 16%; in [7] it was 21%; in assay [8], 40%; in assay [9], 55%. Also, the Ratio in [3] came out at 0.87.

Consider `Oc1ccc(C(=C2C3CCCC2CCC3)c2ccccc2)cc1`, for which the RBA worked out at 31% in assay [1] and 35% in [2]. Besides, the Efficacy in [4] was 80%; in assay [5] it was 17%; in [6], 71%; in [7], 8%; in assay [8] it was 83%; in assay [9], 22%. Moreover, the Ratio in assay [3] came out at 1.1.

In the case of `CC12CCC(C1)C(C)(C)C2=C(c1ccc(O)cc1)c1ccc(O)cc1` (stereo not drawn), the RBA was 10% in [1] and 8% in assay [2]. The Efficacy in [4] was found to be 11%; in assay [5], 3%; in assay [6], 5%; in assay [7], 2%; in assay [8] it was 18%; in assay [9], 13%. Further, the Ratio in assay [3] was 0.8.

With `CC12CCC(CC1=C(c1ccc(O)cc1)c1ccc(O)cc1)C2(C)C` (stereo not drawn), the RBA is 57% in [1] and 189% in assay [2]. For the same molecule, the Efficacy in [4] is 28%; in assay [5] it was 4%; in assay [6], 24%; in assay [7], 3%; in [8], 21%; in assay [9] it was 4%. In addition, in assay [3], the Ratio is 3.3.
